Measured values as given in ChEMBL document CHEMBL1122794, “[(Arylcarbonyl)oxy]propanolamines. 1. Novel beta-blockers with ultrashort duration of action” (J Med Chem, 1984).

Key:
[1] = Stability at pH 7.4 and 37 degree Celsius (after 18 h); format: physicochemical; details: buffer
Procedure, shortened: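 Chemical stability was tested in pH 7.4 buffer at 37 °C. The percentage of parent compound remaining after 18 h of incubation was recorded.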

[2] = Time in which 1/2 of the initial amount disappeared in canine liver (44); format: ADME, […], Canis lupus familiaris; details: dog
Procedure, shortened: (§1)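 1 mL of solution containing 50 µg of compound was added to 1 mL of dog or human whole blood, or to 1 mL of 33% (w/v) canine liver homogenate. They were assayed by HPLC on a phenyl column with 60% acetonitrile/40% 0.05 M sodium phosphate (pH 6.6) and UV detection. Half-life was read graphically from concentration versus time.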

[3] = Time in which 1/2 of the initial amount disappeared in human blood.; format: ADME, organism-based; procedure, shortened: as §1
[4] = T1/2 in canine blood; format: ADME, […], Canis lupus familiaris; details: dog; procedure, shortened: as §1
[5] = Selectivity determined by expression 10[pA2(atria) - pA2 (trachea)] in guinea pig; format: functional, Cavia porcellus
[6] = species: Canis familiaris; assay: Percent inhibition of isoproterenol induced tachycardia at a dose of 57/122 microg (3-h infusion period); format: functional, Canis lupus familiaris
[7] = biological target: T1, Adrenergic receptor beta (Homo sapiens, UniProt P08588+P07550+P13945); assay: In vitro blocking of beta adrenergic receptor in guinea pig trachea; format: tissue-based, Cavia porcellus; details: target entry is the homologue from another species
[8] = biological target: T1, Adrenergic receptor beta; assay: In Vitro inhibition of the beta adrenergic receptor in guinea pig atria; format: tissue-based, Cavia porcellus; details: target entry is the homologue from another species
[9] = species: Canis familiaris; assay: Time taken for 80% recovery at a dose of 57/122 microg (3-h infusion period); format: functional, organism-based; details: Canis lupus familiaris
[10] = species: Canis familiaris; assay: Time taken for 80% recovery at a dose of 1 microg (3-h infusion period); format: functional, organism-based; details: Canis lupus familiaris
[11] = t1/2 in canine liver; format: ADME, Canis lupus familiaris; details: dog
[12] = species: Canis familiaris; assay: Percent inhibition of isoproterenol induced tachycardia at a dose of 1 microg (3-h infusion period); format: functional, Canis lupus familiaris
[13] = species: Canis familiaris; assay: Percent inhibition of isoproterenol induced tachycardia at a dose of 100 microg (3-h infusion period); format: functional, Canis lupus familiaris
[14] = species: Canis familiaris; assay: Time taken for 80% recovery at a dose of 100 microg (3-h infusion period); format: functional, organism-based; details: Canis lupus familiaris
[15] = species: Canis familiaris; assay: Time taken for 80% recovery at a dose of 27 microg (3-h infusion period); format: functional, organism-based; details: Canis lupus familiaris
[16] = species: Canis familiaris; assay: Percent inhibition of isoproterenol induced tachycardia at a dose of 27 microg (3-h infusion period); format: functional, Canis lupus familiaris
[17] = species: Canis familiaris; assay: Time taken for 80% recovery at a dose of 128 microg (3-h infusion period) / 85 kg min (40-min infusion model); format: functional, organism-based; details: Canis lupus familiaris
[18] = species: Canis familiaris; assay: Percent inhibition of isoproterenol induced tachycardia at a dose of 128 microg (3-h infusion period) / 85 kg min (40-min infusion model); format: functional, Canis lupus familiaris
[19] = species: Canis familiaris; assay: Time taken for 80% recovery at a dose of 182 microg (3-h infusion period); format: functional, organism-based; details: Canis lupus familiaris
[20] = species: Canis familiaris; assay: Percent inhibition of isoproterenol induced tachycardia at a dose of 182 microg (3-h infusion period); format: functional, Canis lupus familiaris
[21] = species: Canis familiaris; assay: Time taken for 80% recovery at a dose of 36 microg (3-h infusion period); format: functional, organism-based; details: Canis lupus familiaris
[22] = species: Canis familiaris; assay: Percent inhibition of isoproterenol induced tachycardia at a dose of 36 microg (3-h infusion period); format: functional, Canis lupus familiaris
[23] = Time in which 1/2 of the initial amount disappeared in human blood; format: ADME, organism-based; procedure, shortened: as §1
[24] = species: Canis familiaris; assay: Time taken for 80% recovery at a dose of 0.59-1.26 microg (3-h infusion period); format: functional, organism-based; details: Canis lupus familiaris
[25] = species: Canis familiaris; assay: Percent inhibition of isoproterenol induced tachycardia at a dose of 0.59-1.26 microg (3-h infusion period); format: functional, Canis lupus familiaris

SMILES	half-life [3]	half-life [4]	pA2 [7]	pA2 [8]	half-life [11]	Selectivity [5]	other results
CC(C)(CNS(=O)(=O)c1ccccc1)NCC(O)COC(=O)c1ccccc1F.O=C(O)C(=O)O (centres undefined)		15 min	7.9	7		1	Inhibition [6]: 43%; Recovery time [9]: 6 min
COc1ccc(CCNCC(O)COC(=O)c2ccccc2F)cc1OC (centres undefined)			5.7	6.1		2.5	Inhibition [13]: 48%; remaining at 18 h [1]: 35%; Recovery time [14]: > 60 min
CC(C)(C)NCC(O)COC(=O)c1ccc(F)cc1 (centres undefined)		16 min	8	7.3	66 min	-5	half-life [23]: 11.5 min
CC(C)NCC(O)COC(=O)c1ccc(N)cc1 (centres undefined)	60 min	> 180 min	6.6	6.7	> 180 min	1	Recovery time [24]: > 60 min; Inhibition [25]: 80%

Further lines, with some results ahead:

half-life [3]	half-life [4]	pA2 [7]	pA2 [8]	half-life [11]	SMILES	Selectivity [5]	other results
1.7 min	28 min				CC(C)NCC(O)COC(=O)c1ccccc1Cl (centres undefined)		remaining at 18 h [1]: 92%; half-life [2]: 12 min
	15 min	8.4	8.1	2.5 min	CC(C)(CNC(N)=O)NCC(O)COC(=O)c1ccccc1F (centres undefined) [FLESTOLOL]	-2	Recovery time [10]: 21 min; Inhibition [12]: 49%
	41 min	8	7.1	31 min	CC(C)(C)NCC(O)COC(=O)c1ccccc1O (centres undefined)	-9	Recovery time [15]: > 60 min; Inhibition [16]: 73%
2.3 min	6.8 min	7.2	6.3	8 min	CC(C)NCC(O)COC(=O)c1ccccc1 (centres undefined)	-7	Recovery time [17]: 26 min; Inhibition [18]: 63%
		6.6	6.4		CC(C)NCC(O)COC(=O)c1ccc2ccccc2c1 (centres undefined)	-2	Recovery time [19]: > 60 min; Inhibition [20]: 54%
	8 min	7	7.1	1 min	CCOC(=O)NCC(C)(C)NCC(O)COC(=O)c1ccccc1F (centres undefined)	1	Recovery time [21]: 8 min; Inhibition [22]: 49%
